Reference: ChEMBL document CHEMBL4138104, “Indole carboxylic acid esters of melampomagnolide B are potent anticancer agents against both hematological and solid tumor cells” (Eur J Med Chem, 2017)

Columns and labels:
Assay type in all cases: functional
CCRF-CEM = test: Growth inhibition of human CCRF-CEM cells incubated for 48 hrs by sulforhodamine B assay
In short: (§1)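 NCI-60 screen. Compounds were dosed at five concentrations spanning 10^-4 to 10^-8 M for 48 h at 37 °C. Cells were TCA-fixed, stained with 0.4% SRB and read at 515 nm against time-zero and vehicle controls. GI50 is the concentration giving a 50% reduction in net protein increase.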

HL-60(TB) = test: Growth inhibition of human HL-60(TB) cells incubated for 48 hrs by sulforhodamine B assay; conditions: HL-60, 48 h
In short: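 Performed at NCI's 60-line screen. Cells grown in RPMI with 5% FBS and 2 mM L-glutamine, plated 5,000–40,000 cells/well and incubated 24 h at 37 °C before compound addition. DMSO stocks were diluted in medium with gentamicin, and five concentrations spanning 10^-4 to 10^-8 M were tested. Exposure was 48 h. Cells were fixed with TCA, stained with SRB, and read at 515 nm. GI50 taken from log dose-response curves as 50% reduction in net protein increase versus control.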

K562 = test: Growth inhibition of human K562 cells incubated for 48 hrs by sulforhodamine B assay; conditions: K562, 48 h; in short: as §1
MOLT-4 = test: Growth inhibition of human MOLT4 cells incubated for 48 hrs by sulforhodamine B assay; conditions: MOLT-4, 48 h; in short: as §1
RPMI-8226 = test: Growth inhibition of human RPMI8226 cells incubated for 48 hrs by sulforhodamine B assay; conditions: RPMI-8226, 48 h; in short: as §1
A549 = test: Growth inhibition of human A549/ATCC cells incubated for 48 hrs by sulforhodamine B assay; conditions: A549, 48 h; in short: as §1
HOP-92 = test: Growth inhibition of human HOP92 cells incubated for 48 hrs by sulforhodamine B assay; conditions: HOP-92, 48 h; in short: as §1
NCI-H226 = test: Growth inhibition of human NCI-H226 cells incubated for 48 hrs by sulforhodamine B assay; conditions: NCI-H226, 48 h; in short: as §1
NCI-H23 = test: Growth inhibition of human NCI-H23 cells incubated for 48 hrs by sulforhodamine B assay; conditions: NCI-H23, 48 h; in short: as §1
NCI-H322M = test: Growth inhibition of human NCI-H322M cells incubated for 48 hrs by sulforhodamine B assay; in short: as §1
NCI-H460 = test: Growth inhibition of human NCI-H460 cells incubated for 48 hrs by sulforhodamine B assay; conditions: NCI-H460, 48 h; in short: as §1
NCI-H522 = test: Growth inhibition of human NCI-H522 cells incubated for 48 hrs by sulforhodamine B assay; conditions: NCI-H522, 48 h; in short: as §1
HCC 2998 = test: Growth inhibition of human HCC2998 cells incubated for 48 hrs by sulforhodamine B assay; conditions: HCC 2998, 48 h; in short: as §1
HCT-116 = test: Growth inhibition of human HCT116 cells incubated for 48 hrs by sulforhodamine B assay; conditions: HCT-116, 48 h; in short: as §1
HCT-15 = test: Growth inhibition of human HCT15 cells incubated for 48 hrs by sulforhodamine B assay; conditions: HCT-15, 48 h; in short: as §1
HT-29 = test: Growth inhibition of human HT-29 cells incubated for 48 hrs by sulforhodamine B assay; conditions: HT-29, 48 h; in short: as §1
KM12 = test: Growth inhibition of human KM12 cells incubated for 48 hrs by sulforhodamine B assay; conditions: KM12, 48 h; in short: as §1
SW-620 = test: Growth inhibition of human SW620 cells incubated for 48 hrs by sulforhodamine B assay; conditions: SW-620, 48 h
In short: (§2)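 NCI-60 screen run at NCI. Cells grown in RPMI medium with 5% FBS and 2 mM L-glutamine, plated at 5,000–40,000 cells/well, and preincubated 24 h at 37 °C. Time-zero plates were TCA-fixed. Compounds came from DMSO stocks and were tested at five concentrations from 10^-4 to 10^-8 M for 48 h. Cells were then TCA-fixed, stained with 0.4% SRB, and OD read at 515 nm. GI50 is the concentration giving a 50% reduction in net protein increase versus control.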

SF-268 = test: Growth inhibition of human SF268 cells incubated for 48 hrs by sulforhodamine B assay; conditions: SF-268, 48 h; in short: as §1
SF-295 = test: Growth inhibition of human SF295 cells incubated for 48 hrs by sulforhodamine B assay; conditions: SF-295, 48 h; in short: as §1
SF-539 = test: Growth inhibition of human SF539 cells incubated for 48 hrs by sulforhodamine B assay; conditions: SF-539, 48 h; in short: as §1
SNB-19 = test: Growth inhibition of human SNB19 cells incubated for 48 hrs by sulforhodamine B assay; conditions: SNB-19, 48 h; in short: as §2
U-251 = test: Growth inhibition of human U251 cells incubated for 48 hrs by sulforhodamine B assay; conditions: U-251, 48 h; in short: as §2
LOX IMVI = test: Growth inhibition of human LOXIMVI cells incubated for 48 hrs by sulforhodamine B assay; in short: as §1
Malme-3M = test: Growth inhibition of human MALME-3M cells incubated for 48 hrs by sulforhodamine B assay; in short: as §1
SK-MEL-28 = test: Growth inhibition of human SK-MEL-28 cells incubated for 48 hrs by sulforhodamine B assay; conditions: SK-MEL-28, 48 h; in short: as §1
UACC-257 = test: Growth inhibition of human UACC257 cells incubated for 48 hrs by sulforhodamine B assay; conditions: UACC-257, 48 h; in short: as §2
OVCAR-5 = test: Growth inhibition of human OVCAR5 cells incubated for 48 hrs by sulforhodamine B assay; conditions: OVCAR-5, 48 h; in short: as §1
OVCAR-8 = test: Growth inhibition of human OVCAR8 cells incubated for 48 hrs by sulforhodamine B assay; conditions: OVCAR-8, 48 h; in short: as §1
NCI/ADR-RES = test: Growth inhibition of human NCI/ADR-RES cells incubated for 48 hrs by sulforhodamine B assay; in short: as §1
SK-OV-3 = test: Growth inhibition of human SKOV3 cells incubated for 48 hrs by sulforhodamine B assay; conditions: SK-OV-3, 48 h; in short: as §1
A498 = test: Growth inhibition of human A498 cells incubated for 48 hrs by sulforhodamine B assay; conditions: A498, 48 h; in short: as §1
RXF 393 = test: Growth inhibition of human RXF393 cells incubated for 48 hrs by sulforhodamine B assay; conditions: RXF 393, 48 h; in short: as §1
SN12C = test: Growth inhibition of human SN12C cells incubated for 48 hrs by sulforhodamine B assay; in short: as §1
UO-31 = test: Growth inhibition of human UO31 cells incubated for 48 hrs by sulforhodamine B assay; conditions: UO-31, 48 h; in short: as §2
MCF7 = test: Growth inhibition of human MCF7 cells incubated for 48 hrs by sulforhodamine B assay; conditions: MCF7, 48 h; in short: as §1
[1] = Cytotoxicity against human M9-ENL1 cells assessed as reduction in cell viability by trypan blue staining-based assay
In short: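 M9-ENL1 AML cells (MLL-ENL-transduced human blood cells) plated at 10^6 cells/mL in alpha-MEM with 5% human plasma, 20% FBS, SCF, IL-3, IL-7 and FLT3. Drug diluted from DMSO stock into PBS, final DMSO ≤0.5%. After 24 h exposure, dead cells assessed by trypan blue and by flow cytometry (Annexin V/PI or Annexin V/7-AAD). Viability normalized to vehicle; EC50 from dose-response curves; triplicate.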

Row | SMILES | GI50 (CCRF-CEM) [µM] | GI50 (HL-60(TB)) [µM] | GI50 (K562) [µM] | GI50 (MOLT-4) [µM] | GI50 (RPMI-8226) [µM] | GI50 (A549) [µM] | GI50 (HOP-92) [µM] | GI50 (NCI-H226) [µM] | GI50 (NCI-H23) [µM] | GI50 (NCI-H322M) [µM] | GI50 (NCI-H460) [µM] | GI50 (NCI-H522) [µM] | GI50 (HCC 2998) [µM] | GI50 (HCT-116) [µM] | GI50 (HCT-15) [µM] | GI50 (HT-29) [µM] | GI50 (KM12) [µM] | GI50 (SW-620) [µM] | GI50 (SF-268) [µM] | GI50 (SF-295) [µM] | also measured
1 | C=C1C(=O)O[C@@H]2[C@H]3O[C@]3(C)CC/C=C(/COC(=O)c3cc4cc(Cl)ccc4[nH]3)CC[C@@H]12 | 0.39 | 0.44 | 1.14 | 0.55 | 0.81 | 1.69 | 1.25 | 1.8 | 1.63 | 4 | 1.72 | 1.59 | 1.4 | 0.7 | 1 | 1.33 | 2.15 | 1.4 | 1.44 | 3.18 | GI50 (SF-539): 1.44 µM; GI50 (SNB-19): 2.91 µM; GI50 (U-251): 1.75 µM; GI50 (LOX IMVI): 0.81 µM; GI50 (Malme-3M): 1.63 µM; GI50 (SK-MEL-28): 1.58 µM; GI50 (UACC-257): 1.7 µM; GI50 (OVCAR-5): 1.53 µM; GI50 (OVCAR-8): 1.34 µM; GI50 (NCI/ADR-RES): 1.45 µM; GI50 (SK-OV-3): 10.2 µM; GI50 (A498): 2.65 µM; GI50 (RXF 393): 1.38 µM; GI50 (SN12C): 1.7 µM; GI50 (UO-31): 1.21 µM; GI50 (MCF7): 0.86 µM; EC50 [1]: 3.8 µM
2 | C=C1C(=O)O[C@@H]2[C@H]3O[C@]3(C)CC/C=C(/COC(=O)c3cc4ccccc4s3)CC[C@@H]12 | 0.4 | 1.89 | 0.81 | 1.88 | 0.56 | 2.04 | 1.68 | 2 | 1.74 | 1.98 | 2.21 | 0.98 | 1.75 | 0.59 | 0.4 | 0.49 | 1.78 | 0.51 | 1.54 | 3.33 | GI50 (SF-539): 1.6 µM; GI50 (SNB-19): 2.09 µM; GI50 (U-251): 1.52 µM; GI50 (LOX IMVI): 0.2 µM; GI50 (Malme-3M): 1.82 µM; GI50 (SK-MEL-28): 1.76 µM; GI50 (UACC-257): 1.77 µM; GI50 (OVCAR-5): 2.02 µM; GI50 (OVCAR-8): 1.8 µM; GI50 (NCI/ADR-RES): 2.14 µM; GI50 (SK-OV-3): 13.9 µM; GI50 (A498): 10.1 µM; GI50 (RXF 393): 1.23 µM; GI50 (SN12C): 2.06 µM; GI50 (UO-31): 1.4 µM; GI50 (MCF7): 0.38 µM; EC50 [1]: 2.7 µM
